TMEM16A act – mouse TMEM16A channel activation, primary screen; HEK293 TMEM16A/YFP-H148Q/I152L, iodide quench fluorescence; active compounds read low; B-score at 10 µM; actives 0.3% (n = 340,000);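 active = fluorescence-ratio B-score plate-corrected deviation score at least 3 library SD below zero, with starting fluorescence score within 5 deviations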;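 also: channel opened by trigger with iodide after compound preincubation; score built on the fluorescence ratio of max minus min over baseline; more negative score means more quench and so TMEM16A activation or potentiation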
TAAR1 agonist – agonists of human TAAR1; Q96RJ0; CHO RD-HGA16 TAAR1, Fluo-8 calcium fluorescence; vehicle wells 0%, saturating PEA agonist 100%; activation, % at 3 µM; actives 0.99% (n = 360,000);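 active = activation above the mean activation of all test compounds in the run plus 3 SD, cut at about 38% in these data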
Target sequence (Q96RJ0 whole entry, looked up): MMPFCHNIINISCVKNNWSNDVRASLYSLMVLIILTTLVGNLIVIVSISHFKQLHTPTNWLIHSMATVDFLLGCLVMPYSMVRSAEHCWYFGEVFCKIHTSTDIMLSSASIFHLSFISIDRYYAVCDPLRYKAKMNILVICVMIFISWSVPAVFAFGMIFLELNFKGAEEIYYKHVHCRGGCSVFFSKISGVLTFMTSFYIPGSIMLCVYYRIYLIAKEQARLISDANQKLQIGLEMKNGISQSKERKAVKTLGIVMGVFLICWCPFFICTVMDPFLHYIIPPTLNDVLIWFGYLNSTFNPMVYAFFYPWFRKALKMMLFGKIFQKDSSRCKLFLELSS
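System: CHO RD-HGA16 cells carrying human TAAR1 plus Gα16; Incubation: 17-24 h seeding, 75 min 37 °C dye, 30 min RT; Measured by: Fluo-8 fluorescence, 5 s baseline then 140 s kinetic read; Control set: DMSO and PEA EC100; Replication: single well for each compound.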
TMEM16A inh – mouse TMEM16A channel inhibition, primary screen; Q8BHY3; HEK293 TMEM16A/YFP iodide influx fluorescence, ionomycin; actives 1.2% (n = 310,000); normalized B-score (activity score, 25-100; higher = stronger inhibition) at 10 µM;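 active = ratio plate-corrected score three or more library SD toward inhibition, starting fluorescence score within five deviations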;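 also: score derived from kinetic fluorescence span divided by baseline fluorescence per well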
CRFR2-BP ag – agonists of human CRF-binding protein/CRF-R2 receptor complex; actives 0.46% (n = 350,000); activation, % at 13.2 µM; HEK293 CRF-R2/CRF-BP, calcium dye fluorescence (FLIPR); percent of saturating CRF peptide response; AID 588473;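 active = activation of at least 50%, plus an integration ratio under a set limit after plate pattern correction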
CRFBP-R2 block – blocks CRF-induced signaling of the CRF-BP/CRF-R2 complex. HEK293 CRF-R2/CRF-BP, CRF-induced calcium fluorescence. actives 0.59% (n = 350,000). AID 588475. inhibition, % at 11.8 µM;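 active = inhibition of the ligand-induced calcium signal above about 50% at the single tested concentration, limit read from the data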
TAAR1 antag – human TAAR1 antagonism | AID 624466 | CHO RD-HGA16 TAAR1, Fluo-8 calcium fluorescence, antagonist | actives 1.5% (n = 360,000) | Q96RJ0 | inhibition, % at 3 µM;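 active = inhibition above a per-plate cutoff, the mean inhibition of test compounds on that plate plus 3 SD, cut at about 49% in these data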
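Assay system: RD-HGA16 CHO cells with stable hTAAR1 and Gα16 / Reagent: EC80 β-phenethylamine stimulus / Doses: 3 µM, single point / Timing: dye loading 75 min at 37 °C, then 30 min room temperature / Measured by: Fluo-8 intracellular calcium dye fluorescence, real-time kinetic reads / Controls: vehicle wells and EC80 agonist wells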
Hits are given with their value; i = inactive; nt = no result shown. Rows were chosen to be rich in hits. Some 3.9% of all compounds tested hit in one or more screens of this group.

SMILES | TMEM16A act | TAAR1 agonist | TMEM16A inh | CRFR2-BP ag | CRFBP-R2 block | TAAR1 antag
CC(C)(C)C1CCC(CN2C(Nc3ccccc3)=NC[C@@H]2Cc2ccccc2)CC1 (stereo not given in full) | i | 74 | nt | i | i | i
CCN(CC(=O)Nc1ccc(Cl)c(S(=O)(=O)N(C)C)c1)CC(=O)NC(C)C | i | i | i | i | i | i
COc1cccc(/C=C2\Oc3cc(OCC(=O)N4CCCCC4)ccc3C2=O)c1OC | i | i | i | i | i | i
COC(=O)C1=CO[C@@H](O[C@@H]2O[C@H](CO)[C@@H](O)[C@H](O)[C@H]2O)C2C1C=C[C@@]2(O)CO (stereo not given in full) | i | i | nt | i | i | i
O=C(Nn1cnc2ccccc2c1=O)c1ccc(Cl)c([N+](=O)[O-])c1 | i | i | i | i | i | i
CN(C(=O)CSc1nnc(-c2c[nH]c3ccccc23)n1C1CC1)C1CCS(=O)(=O)C1 (stereo not given) | i | i | nt | i | i | i
COc1ccc(CCNC(=O)c2ccc(Br)o2)cc1Br | nt | i | nt | nt | nt | i
COc1ccc(-c2csc(NC(=O)CCn3cnc4ccccc4c3=O)n2)cc1OC | i | i | i | i | i | 55
CC1=C/C(=N\OS(=O)(=O)c2ccccc2)C(C(C)C)=CC1=O | -5 | nt | i | i | i | nt
Cc1cccc2cc3c(N)c(C(=O)N4CCc5ccccc54)sc3nc12 | i | i | i | i | i | 54.8
CC(=O)c1ccc(NC(=O)c2ccc(-n3cnnn3)cc2)cc1 | i | i | nt | i | i | i
CCOc1ccc(-c2nn(-c3ccccc3)cc2/C=C2\SC(=S)N(C3CCS(=O)(=O)C3)C2=O)cc1 (stereo not given) | i | i | i | 115.3 | i | i
COc1ccccc1NC(=O)CSc1nnnn1-c1ccc2c(c1)OCO2 | -7.5 | i | i | i | i | i
O=C(O)c1ccccc1C(=O)Nc1ccc(Oc2cccc3ccccc23)cc1 | i | i | nt | 126 | i | i
Cc1ccc(N(C(=O)c2csnn2)C(C(=O)NC2CCCC2)c2ccccn2)c(C)c1 (stereo not given) | i | i | i | i | i | i
O=C(/C=C/c1cn(-c2ccccc2)nc1-c1cccnc1)c1ccco1 | i | i | i | i | i | i
CCC1CCCCN1C(=O)COC(=O)COc1ccc(Br)cc1 (stereo not given) | i | i | nt | 93 | i | i
CCCCCCc1cc2cc(-c3nnc(-c4cc(OC)c(OC)c(OC)c4)o3)c(=O)oc2cc1O | nt | nt | i | 99 | i | nt
Fc1ccc(Br)cc1C1C=C(c2ccc(Br)s2)Nc2ncnn21 (stereo not given) | i | nt | i | i | i | nt
O=C(Nc1ccc(C(=O)N2CCCC2)cc1)c1ccccc1F | i | nt | i | i | 66 | nt
Cn1nc(CC(=O)NCc2cccc3ccccc23)c2ccccc2c1=O | i | i | i | i | i | i
O=C(Nc1ccccc1Cl)c1ccc(COc2ccc3c(c2)CCC3)cc1 | -7.43 | i | i | i | i | i
CCCCc1ccc(NC(=S)NCc2cccc(OC)c2)cc1 | i | i | 100 | i | i | i
O=C(COC(=O)/C=C/c1ccc(F)cc1)NC1CCS(=O)(=O)C1 (stereo not given) | i | i | nt | i | i | i
COc1ccc(-c2nnc(-c3cc4ccccc4oc3=O)o2)cc1 | i | i | i | i | i | i
SMILES | TMEM16A act | TAAR1 agonist | TMEM16A inh | CRFR2-BP ag | CRFBP-R2 block | TAAR1 antag
CCN1C(=O)C(=CC=CN(C)c2ccccc2)SC1=S | nt | i | nt | 103 | i | i
Cc1ncsc1CCC(=O)N1CCCC(Nc2ccc(C(C)C)cc2)C1 (stereo not given) | i | i | i | i | i | i
CN(C)C(=O)CSc1nnc(-c2cc(-c3cccs3)nc3ccccc23)o1 | i | i | i | i | i | 50
COc1ccc(CCNc2nc(-c3cccnc3)nc3ccccc23)cc1OC | i | i | i | i | i | 63.3
COCCn1c(=O)[nH]c(=O)c2cc(C(=O)c3cc(Cl)ccc3O)cnc21 | i | nt | i | 99.2 | i | nt
COc1ccc(Cc2cc(NCc3ccccc3)c3ncn(C(C)C)c3c2)cc1 | i | 38 | nt | i | i | i
Cc1ccc(NC(=O)C(C)N2C(=O)c3ccccc3C2=O)cc1C (stereo not given) | i | i | i | i | i | i
Cc1ccc(S(=O)(=O)Nc2cc(=O)[nH]c(SCC(=O)Nc3cccc(C(F)(F)F)c3)n2)cc1 | i | i | nt | i | 109.9 | i
O=C(c1cc(-c2ccc(Br)cc2)nc2ccccc12)N1CCN(c2ccccc2O)CC1 | i | i | i | i | i | 55
O=C(Cn1nc(Cl)nc1Cl)Nc1ccccc1 | i | i | i | i | 61.1 | i
COc1cccc(-n2c(C)c(C(C)=O)c(C(C)=O)c2C)c1 | -13 | i | i | i | i | i
NC(=O)c1ccsc1NC(=O)COC(=O)c1cc(=O)[nH]c2ccccc12 | i | i | i | i | i | 50
CCOc1ccccc1NC(=O)CSc1nc2nc(-c3cccs3)cc(C(F)(F)F)c2c(=O)[nH]1 | i | i | 100 | i | i | i
O=C(NCc1ccccc1)c1cc(C2COCCN2C(=O)c2ccc(Cl)cc2)on1 (stereo not given) | nt | i | nt | nt | nt | i
CCOc1ccccc1N(CC(=O)N1CCN(Cc2ccccc2)CC1)S(=O)(=O)c1ccccc1 | nt | i | nt | i | i | i
S=C(NCCCc1ccccc1)Nc1ccc(Cl)cc1 | -6.3 | i | 100 | i | i | i
Cc1onc(-c2c(Cl)cccc2Cl)c1CO/N=C(\C#N)c1c(Cl)cccc1Cl | i | i | i | i | i | 49
COc1ccc(C(=O)CSc2nnc(NC(=O)C3CC(=O)N(c4ccccc4C)C3)s2)cc1 (stereo not given) | i | i | i | i | i | 53
Cc1sc2ncnc(NCCc3ccc(S(N)(=O)=O)cc3)c2c1C | i | i | i | i | i | i
O=S(=O)(c1ccccc1)N1CCN(S(=O)(=O)c2ccccc2)c2ccccc21 | i | i | nt | i | i | i
Cc1ccc(C(=O)c2nc(C(=O)NCCO)nc3ccccc23)cc1 | i | i | nt | i | i | i
Cc1ccnc(N2CCCC(C(=O)Nc3cccc(C)c3C)C2)n1 (stereo not given) | i | i | i | i | i | i
O=C(Nc1ccc([N+](=O)[O-])cc1)Nc1ccc(OC(F)F)c(Cl)c1 | i | i | i | i | i | 59.5
COc1ccc(CCn2c(C)nc3c(c(=O)c4ccccc4n3C)c2=O)cc1 | i | i | i | i | i | i
Cc1ccc(S(=O)(=O)N2CCOCC2)cc1NC(=O)COC(=O)Cc1ccccc1 | i | i | nt | i | i | i
Cc1cc(NC(=O)c2ccc3sc([C@@H]4O[C@H](CO)[C@H](O)[C@H](O)[C@H]4O)nc3c2)no1 | nt | i | nt | nt | nt | i
